{"data": "Measured values gathered from unrelated publications", "target": "Serine/threonine-protein kinase Nek9 (NEK9, Homo sapiens, UniProt Q8TD19)", "One construct used (Q8TD19 1-979)": "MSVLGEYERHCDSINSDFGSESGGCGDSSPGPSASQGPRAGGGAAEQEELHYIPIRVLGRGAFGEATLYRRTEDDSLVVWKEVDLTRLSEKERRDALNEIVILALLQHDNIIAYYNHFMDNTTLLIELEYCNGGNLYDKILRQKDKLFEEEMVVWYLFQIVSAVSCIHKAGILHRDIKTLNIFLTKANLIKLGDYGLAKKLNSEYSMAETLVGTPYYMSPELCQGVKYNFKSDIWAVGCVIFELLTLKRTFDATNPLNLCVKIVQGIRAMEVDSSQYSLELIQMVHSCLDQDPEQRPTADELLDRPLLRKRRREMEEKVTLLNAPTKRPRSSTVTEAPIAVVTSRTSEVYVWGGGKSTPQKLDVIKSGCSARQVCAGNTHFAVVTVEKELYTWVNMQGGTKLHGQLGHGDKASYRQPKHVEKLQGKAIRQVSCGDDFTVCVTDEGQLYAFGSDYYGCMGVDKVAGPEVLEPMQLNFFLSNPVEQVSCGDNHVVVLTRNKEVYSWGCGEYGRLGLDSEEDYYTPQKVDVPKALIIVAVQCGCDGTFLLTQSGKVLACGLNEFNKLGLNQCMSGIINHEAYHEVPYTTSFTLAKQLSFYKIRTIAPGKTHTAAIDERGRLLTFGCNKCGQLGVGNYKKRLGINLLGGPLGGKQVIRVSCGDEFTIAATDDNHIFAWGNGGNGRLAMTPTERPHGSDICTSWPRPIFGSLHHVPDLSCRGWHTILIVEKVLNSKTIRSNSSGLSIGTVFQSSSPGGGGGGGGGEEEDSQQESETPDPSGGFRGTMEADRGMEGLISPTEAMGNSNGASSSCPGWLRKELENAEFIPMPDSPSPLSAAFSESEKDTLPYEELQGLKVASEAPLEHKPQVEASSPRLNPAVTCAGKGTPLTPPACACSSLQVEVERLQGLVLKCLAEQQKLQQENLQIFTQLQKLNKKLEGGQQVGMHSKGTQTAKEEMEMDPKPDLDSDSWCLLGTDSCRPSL"}
{"SMILES": "C[C@@H]1CCN(c2nccc(-c3cnn4ncccc34)n2)C1", "test": "binding", "setting": "1 µM", "remaining binding [%]": 81}
{"SMILES": "O=C(c1ccc(Nc2ncc(Cl)c(-c3cc4ccccc4s3)n2)cc1)N1CCC(N2CCCC2)CC1", "test": "binding, competition with immobilised ligand", "setting": "1 µM", "remaining binding [%]": 33}
{"SMILES": "Cc1cnn2ncc(-c3ccnc(N(C)C)n3)c2c1", "test": "binding", "setting": "1 µM", "remaining binding [%]": 100}
{"SMILES": "COc1cnc(Nc2cccc(S(N)(=O)=O)c2)nc1N1CCN(c2ccccc2)CC1", "test": "binding, competition with immobilised ligand", "setting": "1 µM", "remaining binding [%]": 83}
{"SMILES": "CC1CCCN1c1nccc(-c2cnn3ncccc23)n1 (stereo not shown)", "test": "binding", "setting": "1 µM", "remaining binding [%]": 100}
{"SMILES": "CC(=O)Nc1c(C(C)=O)c(=O)n(C)c2nc(-c3ccc(Cl)cc3Cl)c(-c3ccc(Cl)cc3)cc12", "test": "cell-free assay, competition with immobilised ligand", "setting": "1 µM", "remaining binding [%]": 100}
{"SMILES": "O=C(Nc1c[nH]nc1C(=O)NC1CCNCC1)c1cc(F)cc(F)c1", "test": "binding, competition with immobilised ligand", "setting": "1 µM", "remaining binding [%]": 100}
{"SMILES": "Cc1c(C(=O)O)cc(-c2ccc(C3CCNCC3)cc2)c2ccc(-c3ccc(C(F)(F)F)cc3)cc12", "test": "binding, competition with immobilised ligand", "setting": "1 µM", "remaining binding [%]": 100}
{"SMILES": "Cc1cnc(Nc2ccc(C(=O)N3CCC(N4CCCC4)CC3)cc2)nc1-c1cc2ccccc2s1", "test": "binding, competition with immobilised ligand", "setting": "1 µM", "remaining binding [%]": 14}
{"SMILES": "c1cnn2ncc(-c3ccnc(N4CCC45COC5)n3)c2c1", "test": "binding", "setting": "1 µM", "remaining binding [%]": 82}
{"SMILES": "COc1ncc2cc3ccccc3nc2c1C#N", "test": "cell-free assay, competition with immobilised ligand", "setting": "5 µM", "remaining binding [%]": 95}
{"SMILES": "O=C(c1ccc(Nc2ncc(Cl)c(-c3ccc(Cl)s3)n2)cc1)N1CCC(N2CCCC2)CC1", "test": "binding, competition with immobilised ligand", "setting": "1 µM", "remaining binding [%]": 23}
{"SMILES": "Cn1nc(C(=O)NCc2ccc(C(=O)O)cc2)cc1-c1ccc2[nH]ccc2c1", "test": "cell-free assay, competition with immobilised ligand", "setting": "0.1 µM", "remaining binding [%]": 99}
{"SMILES": "CN(C)c1ncc(F)c(-c2cnn3ncccc23)n1", "test": "binding", "setting": "1 µM", "remaining binding [%]": 100}
{"SMILES": "FC(F)(F)Oc1cccc(-c2cnc3ccc(-c4ccncc4)nn23)c1", "test": "cell-free assay, competition with immobilised ligand", "setting": "5 µM", "remaining binding [%]": 91}
{"SMILES": "CCCOc1ccc([C@H]2[C@H](C(=O)O)[C@@H](c3ccc4c(c3)OCO4)CN2CC(=O)Nc2c(CC)cccc2CC)cc1", "test": "cell-free assay, competition with immobilised ligand", "setting": "1 µM", "remaining binding [%]": 95}
{"SMILES": "F[C@@H]1CCN(c2nccc(-c3cnn4ncccc34)n2)C1", "test": "binding", "setting": "1 µM", "remaining binding [%]": 100}
{"SMILES": "Cc1cc(NC(=O)c2cccc(S(F)(F)(F)(F)F)c2)cc(-n2ccn3nc(-c4cccnc4)cc23)c1", "test": "cell-free assay, competition with immobilised ligand", "setting": "1 µM", "remaining binding [%]": 100}
{"SMILES": "CN(c1nccc(-c2cnn3ncccc23)n1)C1CC1", "test": "binding", "setting": "1 µM", "remaining binding [%]": 100}
{"SMILES": "C[C@@H](c1ccc(-n2cnc3c(N)ncnc32)cc1)N1CCc2nn(C)c(Cc3ccccc3)c2C1=O", "test": "binding, competition with immobilised ligand", "setting": "0.1 µM", "remaining binding [%]": 94}
{"SMILES": "C[C@H](c1ccc(F)cc1)N(Cc1cccc(C(=O)O)c1)C(=O)c1cnc2ccccc2c1", "test": "cell-free assay, competition with immobilised ligand", "setting": "1 µM", "remaining binding [%]": 100}
{"SMILES": "CNC(=O)[C@@H]1CC[C@@H](n2c(-c3ccc4cnccc4c3)nc3ccc(C(=O)NCc4cccc(C(N)=O)c4)cc32)C1", "test": "binding, competition with immobilised ligand", "setting": "1 µM", "remaining binding [%]": 100}
